This is an account of results in ChEMBL document CHEMBL1764970, “New glucocerebrosidase inhibitors by exploration of chemical diversity of N-substituted aminocyclitols using click chemistry and in situ screening” (J Med Chem, 2011).

Bounds are passed on as bounds.

Data set [1] has as its target T1, Lysosomal acid glucosylceramidase (Homo sapiens, UniProt P04062).
T1 sequence (P04062 whole entry): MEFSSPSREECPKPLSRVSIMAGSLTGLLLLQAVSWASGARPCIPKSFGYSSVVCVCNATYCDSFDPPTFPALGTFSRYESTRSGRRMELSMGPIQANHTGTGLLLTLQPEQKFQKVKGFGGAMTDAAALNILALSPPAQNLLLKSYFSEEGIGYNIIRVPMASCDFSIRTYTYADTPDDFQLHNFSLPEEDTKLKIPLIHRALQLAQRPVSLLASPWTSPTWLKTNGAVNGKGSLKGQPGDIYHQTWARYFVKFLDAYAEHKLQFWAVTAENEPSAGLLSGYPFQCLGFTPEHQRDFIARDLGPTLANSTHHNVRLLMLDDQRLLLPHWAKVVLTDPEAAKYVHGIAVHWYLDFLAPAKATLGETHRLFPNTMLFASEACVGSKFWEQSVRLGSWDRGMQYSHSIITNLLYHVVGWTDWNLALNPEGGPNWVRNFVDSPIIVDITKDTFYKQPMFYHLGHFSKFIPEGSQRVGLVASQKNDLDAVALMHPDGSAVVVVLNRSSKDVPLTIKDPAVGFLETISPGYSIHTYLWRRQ
Put plainly: Inhibition of recombinant glucocerebrosidase in McIlvaine buffer at pH 5.2 after 10 mins by fluorometric analysis. The gist of the method:
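Imiglucerase in McIlvaine buffer pH 5.2 containing 0.2% (w/v) sodium taurocholate and 0.1% (v/v) Triton X-100. Enzyme pre-incubated 30 min at 37 °C with inhibitor. Then 4 mM 4-methylumbelliferyl β-D-glucopyranoside (substrate solution), 10 min at 37 °C. Stop with 100 mM glycine/NaOH pH 10.6, fluorescence ex 355/em 460 nm. IC50 from % activity vs log[I], at least five concentrations.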

Data set [2] has as its target Probable alpha-glucosidase Os06g0675700 (Oryza sativa Japonica Group, UniProt Q653V7). Put plainly: Inhibition of rice alpha-glucosidase.
Another data set has as its target Alpha-galactosidase (Coffea arabica, UniProt Q42656). In words: Inhibition of alpha-galactosidase from coffee beans.
A short description of data set [3]: Cytotoxicity against human wild type fibroblasts at up to 300 uM after 24 hrs by MTT assay. The format is cell-based. The conditions noted are these: fibroblast. (In general: Tetrazolium assays rely on reduction of a dye to a coloured formazan, in cell work by metabolically active cells.)
In the next data set the target is T2, Beta-galactosidase (Bos taurus, UniProt Q58D55).
T2 sequence (Q58D55 whole entry): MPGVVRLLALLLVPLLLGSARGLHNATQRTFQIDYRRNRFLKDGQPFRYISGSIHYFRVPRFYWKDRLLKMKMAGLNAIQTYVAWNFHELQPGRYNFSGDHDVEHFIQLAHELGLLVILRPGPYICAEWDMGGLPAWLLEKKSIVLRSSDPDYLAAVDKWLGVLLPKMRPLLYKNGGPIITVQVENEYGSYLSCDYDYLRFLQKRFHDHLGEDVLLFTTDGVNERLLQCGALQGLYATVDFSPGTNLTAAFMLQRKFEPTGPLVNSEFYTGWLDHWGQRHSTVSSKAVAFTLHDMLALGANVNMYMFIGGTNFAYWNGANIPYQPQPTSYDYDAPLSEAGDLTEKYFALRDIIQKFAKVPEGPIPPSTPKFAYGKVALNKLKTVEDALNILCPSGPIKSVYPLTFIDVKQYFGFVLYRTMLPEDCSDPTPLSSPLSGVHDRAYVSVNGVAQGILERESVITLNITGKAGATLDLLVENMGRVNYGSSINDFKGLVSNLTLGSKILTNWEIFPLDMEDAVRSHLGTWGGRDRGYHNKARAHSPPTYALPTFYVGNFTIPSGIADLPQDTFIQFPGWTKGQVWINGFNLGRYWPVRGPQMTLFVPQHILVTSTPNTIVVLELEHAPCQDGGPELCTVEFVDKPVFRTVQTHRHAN
Put plainly: Inhibition of bovine liver beta-galactosidase.

Data set [4] addresses Oligo-1,6-glucosidase IMA1 (Saccharomyces cerevisiae S288c, UniProt P53051). Put plainly: Inhibition of yeast alpha-glucosidase.
Data set [5] addresses T1, Lysosomal acid glucosylceramidase. Put plainly: Competitive inhibition of recombinant glucocerebrosidase.
The target in data set [6] is T3, Lysosomal acid glucosylceramidase (Homo sapiens) (UniProt P04062).
T3 sequence (whole entry): T1 sequence (P04062 whole entry)
In words: Enzyme stabilization ratio of recombinant glucocerebrosidase activity at 48 degC to at 37 degC at 100 uM after 60 mins.

The target in data set [7] is T3, Lysosomal acid glucosylceramidase (Homo sapiens). In words: Inhibition of glucocerebrosidase in human intact fibroblasts at 50 uM after 24 hrs by fluorometric analysis. The gist of the method: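 Fibroblasts grown in MEM with 15% inactivated FCS, 37 °C, 5% CO2, passages 14–30. Plated in DMEM with aminocyclitol (50 μM final, from DMSO) for 24 h, washed with PBS. GCase assayed with 1 h incubation at 37 °C, stopped with 100 mM glycine-NaOH pH 10.6, fluorescence 355/460 nm. Untreated and treated cells in quadruplicate.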

Data set [8] has as its target T1, Lysosomal acid glucosylceramidase. Put plainly: Inhibition of recombinant glucocerebrosidase in McIlvaine buffer at pH 7.4 after 10 mins by fluorometric analysis.
Data set [9] deals with T4, Ceramide glucosyltransferase (Homo sapiens) (UniProt Q16739).
T4 sequence (whole entry): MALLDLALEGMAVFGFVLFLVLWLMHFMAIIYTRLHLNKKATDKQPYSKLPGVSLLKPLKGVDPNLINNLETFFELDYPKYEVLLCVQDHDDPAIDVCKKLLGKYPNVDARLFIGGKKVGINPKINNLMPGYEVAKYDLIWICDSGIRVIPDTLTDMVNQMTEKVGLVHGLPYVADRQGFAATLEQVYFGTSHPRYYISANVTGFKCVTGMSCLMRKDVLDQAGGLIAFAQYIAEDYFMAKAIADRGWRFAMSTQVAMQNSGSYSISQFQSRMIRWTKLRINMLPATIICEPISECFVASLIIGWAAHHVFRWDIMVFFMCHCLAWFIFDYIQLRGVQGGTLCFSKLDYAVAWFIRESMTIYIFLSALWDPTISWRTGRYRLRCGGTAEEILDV
In words: Inhibition of glucosylceramide synthase in human A549 cells at 250 uM after 35 mins by fluorometric analysis. It is filed as cell-based.

Sequence of Oligo-1,6-glucosidase IMA1 (P53051 whole entry): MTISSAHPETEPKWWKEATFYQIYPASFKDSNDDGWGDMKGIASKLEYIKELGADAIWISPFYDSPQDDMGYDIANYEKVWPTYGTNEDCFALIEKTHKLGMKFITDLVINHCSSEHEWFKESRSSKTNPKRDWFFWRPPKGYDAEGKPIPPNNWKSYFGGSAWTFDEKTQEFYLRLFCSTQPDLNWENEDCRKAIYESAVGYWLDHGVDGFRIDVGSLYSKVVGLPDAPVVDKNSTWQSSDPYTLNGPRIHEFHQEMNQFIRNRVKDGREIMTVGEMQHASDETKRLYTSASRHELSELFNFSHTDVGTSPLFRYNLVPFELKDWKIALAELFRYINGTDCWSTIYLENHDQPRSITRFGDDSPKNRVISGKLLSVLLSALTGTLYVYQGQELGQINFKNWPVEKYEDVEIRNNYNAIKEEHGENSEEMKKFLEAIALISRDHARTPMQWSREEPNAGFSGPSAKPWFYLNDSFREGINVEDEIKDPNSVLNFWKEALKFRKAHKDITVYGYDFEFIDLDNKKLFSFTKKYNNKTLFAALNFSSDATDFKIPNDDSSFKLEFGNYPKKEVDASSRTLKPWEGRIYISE
Sequence of Alpha-galactosidase (Q42656 whole entry): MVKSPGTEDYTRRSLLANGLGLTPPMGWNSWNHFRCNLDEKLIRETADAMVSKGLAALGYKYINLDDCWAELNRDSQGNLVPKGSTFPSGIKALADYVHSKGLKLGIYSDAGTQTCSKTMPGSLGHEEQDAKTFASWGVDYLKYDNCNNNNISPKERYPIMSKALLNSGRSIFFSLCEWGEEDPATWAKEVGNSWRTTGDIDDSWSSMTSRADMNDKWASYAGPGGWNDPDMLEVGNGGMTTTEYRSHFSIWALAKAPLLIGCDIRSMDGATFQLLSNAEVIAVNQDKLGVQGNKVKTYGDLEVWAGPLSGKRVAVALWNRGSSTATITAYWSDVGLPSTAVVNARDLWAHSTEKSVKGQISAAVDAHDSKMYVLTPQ
Sequence of Probable alpha-glucosidase Os06g0675700 (Q653V7 whole entry): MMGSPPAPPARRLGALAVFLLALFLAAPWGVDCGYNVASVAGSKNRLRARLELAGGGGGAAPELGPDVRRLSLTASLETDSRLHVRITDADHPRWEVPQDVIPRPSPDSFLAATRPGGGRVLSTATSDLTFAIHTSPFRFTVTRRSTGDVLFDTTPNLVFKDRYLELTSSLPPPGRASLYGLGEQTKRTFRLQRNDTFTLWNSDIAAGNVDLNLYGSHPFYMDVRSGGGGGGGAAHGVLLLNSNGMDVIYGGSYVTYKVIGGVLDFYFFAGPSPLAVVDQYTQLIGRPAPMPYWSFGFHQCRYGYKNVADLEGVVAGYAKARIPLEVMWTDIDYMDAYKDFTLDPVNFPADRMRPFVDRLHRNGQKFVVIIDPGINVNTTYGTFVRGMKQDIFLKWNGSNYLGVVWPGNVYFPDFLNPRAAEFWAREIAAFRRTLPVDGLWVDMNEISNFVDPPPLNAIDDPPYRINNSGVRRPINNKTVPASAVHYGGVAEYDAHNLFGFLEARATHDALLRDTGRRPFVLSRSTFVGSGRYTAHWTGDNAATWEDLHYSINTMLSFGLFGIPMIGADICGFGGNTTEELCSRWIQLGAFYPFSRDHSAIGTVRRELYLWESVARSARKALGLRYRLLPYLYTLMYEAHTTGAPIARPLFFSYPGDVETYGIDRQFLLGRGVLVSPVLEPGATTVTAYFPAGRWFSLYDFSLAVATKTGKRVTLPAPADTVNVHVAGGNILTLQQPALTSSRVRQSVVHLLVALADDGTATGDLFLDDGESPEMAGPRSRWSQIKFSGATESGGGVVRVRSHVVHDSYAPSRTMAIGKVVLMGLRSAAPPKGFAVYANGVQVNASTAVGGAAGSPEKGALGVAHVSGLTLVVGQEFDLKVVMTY

The term IC50 denotes the concentration that gives 50% inhibition. As for `O[C@@H]1[C@@H](O)[C@H](O)[C@@H](NCc2cn(Cc3cc4nsnc4cc3Cl)nn2)[C@H](O)[C@H]1O`, in data set [1], the IC50 is 17.3 µM.

As to `Cn1nnc2ccc(Cn3cc(CN[C@H]4[C@H](O)[C@@H](O)[C@H](O)[C@@H](O)[C@@H]4O)nn3)cc21`, the IC50 in data set [1] amounted to 114 µM.

For `CSCCCn1cc(CN[C@H]2[C@H](O)[C@@H](O)[C@H](O)[C@@H](O)[C@@H]2O)nn1`, in data set [1], the IC50 came to 44.5 µM.

On to `CC(C)(C)OCCCOCCCn1cc(CN[C@H]2[C@H](O)[C@@H](O)[C@H](O)[C@@H](O)[C@@H]2O)nn1`, for which the concentration for half-maximal inhibition (IC50) in data set [1] is 325 µM.

For `O[C@@H]1[C@@H](O)[C@H](O)[C@@H](NCc2cn(Cc3cccc(I)c3)nn2)[C@H](O)[C@H]1O`, the IC50 in [1] stood at 10.3 µM.

In the case of `CCCCc1ncc(Cn2cc(CN[C@H]3[C@H](O)[C@@H](O)[C@H](O)[C@@H](O)[C@@H]3O)nn2)[nH]1`, the IC50 in data set [1] was 237 µM.

Take `CC(C)(CO)Cn1cc(CN[C@H]2[C@H](O)[C@@H](O)[C@H](O)[C@@H](O)[C@@H]2O)nn1`: the IC50 in data set [1] is 134 µM.

Take `O[C@@H]1[C@@H](O)[C@H](O)[C@@H](NCc2cn(C3CSCCCSC3)nn2)[C@H](O)[C@H]1O`: in data set [1], the IC50 was 35.9 µM.

In the case of `O[C@@H]1[C@@H](O)[C@H](O)[C@@H](NCc2cn(CCCCCOCc3ccccc3)nn2)[C@H](O)[C@H]1O`, in data set [1], the IC50 came out at 10 µM.

In the case of `OCCCCCCCn1cc(CN[C@H]2[C@H](O)[C@@H](O)[C@H](O)[C@@H](O)[C@@H]2O)nn1`, in [1], the IC50 was 5.8 µM.

Take `CCCCCCCCCCn1cc(CN[C@H]2[C@H](O)[C@@H](O)[C@H](O)[C@@H](O)[C@@H]2O)nn1`: the IC50 in data set [1] was 0.15 µM; in data set [2], more than 100 µM; at Alpha-galactosidase, more than 100 µM; on Beta-galactosidase, more than 100 µM; in data set [4], more than 100 µM. The Activity entry in data set [3] is reported as “Non-toxic”.

On to `COCCCOCCCOCCCn1cc(CN[C@H]2[C@H](O)[C@@H](O)[C@H](O)[C@@H](O)[C@@H]2O)nn1`, for which, in data set [1], the concentration for half-maximal inhibition (IC50) came out at 453 µM.

On to `O[C@@H]1[C@@H](O)[C@H](O)[C@@H](NCc2cn(CCCc3nc4ccc(C(F)(F)F)cc4[nH]3)nn2)[C@H](O)[C@H]1O`, for which, in data set [1], the IC50 worked out at 12.2 µM.

In general, Ki refers to the dissociation constant of the complex between target and ligand, obtained from inhibition or displacement. Usually inhibition stands for the percentage by which the read-out fell short of the control. High values mean strong suppression, low ones little suppression. In the case of `O[C@@H]1[C@@H](O)[C@H](O)[C@@H](NCc2cn(Cc3cc(OCc4ccccc4)cc(OCc4ccccc4)c3)nn2)[C@H](O)[C@H]1O`, in data set [5], the inhibition constant Ki came to 0.05 µM. Also, the IC50 in [1] was 0.05 µM; in [2] it was more than 100 µM; against Alpha-galactosidase, more than 100 µM; in data set [8] it was 0.06 µM; against Beta-galactosidase it was more than 100 µM; in data set [4], more than 100 µM. Also, the Ratio in data set [6] amounted to 31.2. In addition, the inhibition is 93% in data set [7] and 9% in data set [9]. Moreover, the Activity entry in data set [3] is listed as “Non-toxic”.

`CN1CCN(Cc2cccc(Cn3cc(CN[C@H]4[C@H](O)[C@@H](O)[C@H](O)[C@@H](O)[C@@H]4O)nn3)c2)CC1`: the 50% inhibitory concentration (IC50) in [1] is 66.5 µM.

With `CCCCCCCCCCCn1cc(CN[C@H]2[C@H](O)[C@@H](O)[C@H](O)[C@@H](O)[C@@H]2O)nn1`, the Ki in [5] is 0.05 µM. Further, the IC50 is 0.06 µM in data set [1]; more than 100 µM in data set [2]; more than 100 µM against Alpha-galactosidase; 0.1 µM in data set [8]; more than 100 µM on Beta-galactosidase; more than 100 µM in [4]. In data set [6], the Ratio was determined as 30.5. For the same compound, the figures for the inhibition in data set [7] and in [9] were 97% and 29%, respectively. In data set [3], the Activity entry is given as “Non-toxic”.

Turning to `O[C@@H]1[C@@H](O)[C@H](O)[C@@H](NCc2cn(CCCCC3CCCCC3)nn2)[C@H](O)[C@H]1O`, the Ki in data set [5] is 0.29 µM. Moreover, the half-maximal inhibitory concentration (IC50) in data set [1] was 1.5 µM; in data set [2] it was more than 100 µM; at Alpha-galactosidase it was more than 100 µM; in [8], 0.3 µM; at Beta-galactosidase it was more than 100 µM; in data set [4] it was more than 100 µM. Further, the Ratio in [6] stood at 7.5. Moreover, the inhibition in data set [7] is 30%; in [9], 8%. In addition, the Activity result in [3] is “Non-toxic”.

As to `OCCCCCCCCCCn1cc(CN[C@H]2[C@H](O)[C@@H](O)[C@H](O)[C@@H](O)[C@@H]2O)nn1`, the inhibition constant Ki in [5] was found to be 0.89 µM. For the same compound, the 50% inhibitory concentration (IC50) in data set [1] is 2.19 µM; in data set [2] it was more than 100 µM; at Alpha-galactosidase it was more than 100 µM; in [8], 1.3 µM; on Beta-galactosidase, 43 µM; in [4], more than 100 µM. Besides, in data set [6], the Ratio was 6.9. In addition, the inhibition in [7] and in data set [9] was 28% throughout. Further, the Activity entry in data set [3] is reported as “Non-toxic”.

`O[C@@H]1[C@@H](O)[C@H](O)[C@@H](NCc2cn(Cc3ccc(CN4CCCCC4)cc3)nn2)[C@H](O)[C@H]1O`: in [1], the IC50 stood at 30.9 µM.

On to `CCCCCCCCCCN[C@H]1[C@H](O)[C@@H](O)[C@H](O)[C@@H](O)[C@@H]1O`, for which the IC50 (in data set [2]; at Alpha-galactosidase; on Beta-galactosidase; in [4]) was more than 100 µM in each case. Moreover, the Ratio in data set [6] worked out at 4.9. For the same compound, the Activity entry in [3] is reported as “Non-toxic”.

With `O[C@@H]1[C@@H](O)[C@H](O)[C@@H](NCc2cn(CCCC3CCCCC3)nn2)[C@H](O)[C@H]1O`, the half-inhibitory concentration (IC50) in [1] turned out to be 4.32 µM.

As for `CCCCCCCCn1cc(CN[C@H]2[C@H](O)[C@@H](O)[C@H](O)[C@@H](O)[C@@H]2O)nn1`, the concentration for half-maximal inhibition (IC50) in data set [1] was 2.25 µM; in data set [2], more than 100 µM; against Alpha-galactosidase it was more than 100 µM; at Beta-galactosidase, more than 100 µM; in data set [4], more than 100 µM. Also, the Activity entry in [3] was “Non-toxic”.

`COCCCOCCCn1cc(CN[C@H]2[C@H](O)[C@@H](O)[C@H](O)[C@@H](O)[C@@H]2O)nn1`: the IC50 in [1] was 466 µM.

Turning to `CCCCCCCCCN1C[C@H](O)[C@@H](O)[C@H](O)[C@H]1CO`, the IC50 (in data set [2]; at Alpha-galactosidase; at Beta-galactosidase; in data set [4]) was more than 100 µM each time. Also, the Activity result in data set [3] is given as “Non-toxic”.

With `CCCCOCCCOCCCn1cc(CN[C@H]2[C@H](O)[C@@H](O)[C@H](O)[C@@H](O)[C@@H]2O)nn1`, the IC50 in data set [1] turned out to be 181 µM.
